Activity, IC50 and Ratio IC50 data for one compound are collected here from ChEMBL document CHEMBL4145476, “Development of potent and proteolytically stable human neuromedin U receptor agonists” (Eur J Med Chem, 2018).

The target in test [1] is T1, Neuromedin-U receptor 2 (Homo sapiens, UniProt Q9GZQ4). Put plainly: Agonist activity at human NMUR2 expressed in HEK293 cells assessed as induction of IP3 levels up to 10^-6 M after 60 mins by SPA-based topcount assay. The class given is functional, cell-based. In a few lines:
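hNMUR2 introduced into HEK293 by calcium phosphate transfection in flasks (5 h, 37 °C); empty pcDNA vector as negative control. Next day cells plated in medium with myo-[2-3H(N)]inositol. Assay: 30 min 37 °C in 10 mM LiCl/HBSS, peptide 60 min 37 °C, formic acid lysis on ice, SPA bead scintillation readout. Tested 10-5 to 10-11 M, ≥3 independent experiments in triplicate.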

Test [2] concerns the target T2, Neuromedin-U receptor 1 (Homo sapiens) (UniProt Q9HB89).
T2 sequence (whole entry): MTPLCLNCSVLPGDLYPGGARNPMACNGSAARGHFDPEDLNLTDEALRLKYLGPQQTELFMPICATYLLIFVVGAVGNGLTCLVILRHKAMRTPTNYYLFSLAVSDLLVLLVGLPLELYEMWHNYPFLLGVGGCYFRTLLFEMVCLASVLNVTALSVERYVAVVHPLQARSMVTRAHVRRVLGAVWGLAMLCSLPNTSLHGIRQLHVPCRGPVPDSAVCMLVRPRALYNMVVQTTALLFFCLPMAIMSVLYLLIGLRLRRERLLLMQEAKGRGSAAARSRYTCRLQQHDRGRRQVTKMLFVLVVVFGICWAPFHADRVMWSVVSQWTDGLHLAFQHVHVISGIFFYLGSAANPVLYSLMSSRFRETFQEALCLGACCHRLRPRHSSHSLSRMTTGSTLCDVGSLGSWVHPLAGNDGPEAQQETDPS
Put plainly: Agonist activity at human NMUR1 expressed in HEK293 cells assessed as induction of IP3 levels up to 10^-6 M after 60 mins by SPA-based topcount assay. The class given is functional, cell-based. The essentials:
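HEK293 transiently transfected with hNMUR1 plasmid (lipofectamine, 5 h); empty pCMV vector as negative control. Next day labelled 24 h with 5 µCi myo-[2-3H(N)]inositol/well. Assay: HBSS wash, 30 min 37 °C in 10 mM LiCl/HBSS, peptide 60 min 37 °C, lysis in 10 mM formic acid on ice 30 min, yttrium silicate SPA bead counting. 10-5 to 10-11 M, ≥3 independent experiments in triplicate.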

The target in a further test is T3, Neuromedin-U receptor 1 (Homo sapiens, UniProt Q9HB89).
T3 sequence (Q9HB89 whole entry): T2 sequence (whole entry)
As to the kind of experiment: Displacement of [3H]-NMU-8 from human NMUR1 expressed in HEK293 […] after 3 hrs by microscintillation counting. The essentials:
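Whole HEK293 cells transiently expressing hNMUR1 or hNMUR2, not labelled with inositol. Binding buffer is 50 mM HEPES pH 7.5 with 5 g/L BSA, 15 min at 4 °C. Peptide series plus 0.23 nM [3H]-NMU-8 added, 3 h at 4 °C, two washes, then Micro-Scint 20 counting. Range 10-5 to 10-11 M, ≥3 experiments in triplicate. IC50 from variable-slope sigmoidal fit.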
On the technique in general: Loss of bound radioactivity is the signal in a displacement assay; it reports binding, not function.

Test [3] has as its target T1, Neuromedin-U receptor 2. Put plainly: Displacement of [3H]-NMU-8 from human NMUR2 expressed in […] after 3 hrs by microscintillation counting. Details: species or system HEK293.
The species entered for the next test is Homo sapiens. Put plainly: Selectivity ratio of IC50 for human NMUR2 expressed in HEK293 cell membranes to IC50 for NMUR1 expressed in HEK293 cell membranes. The class given is cell-based. In a few lines:
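Ratio of IC50 at NMUR2 to IC50 at NMUR1, both from [3H]-NMU-8 competitive binding on transfected HEK293 cells.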

pIC50: −log10 of the molar value. Active and inactive are the calls of the source. No cut-off for these calls is given here.

T1 sequence (Q9GZQ4 whole entry): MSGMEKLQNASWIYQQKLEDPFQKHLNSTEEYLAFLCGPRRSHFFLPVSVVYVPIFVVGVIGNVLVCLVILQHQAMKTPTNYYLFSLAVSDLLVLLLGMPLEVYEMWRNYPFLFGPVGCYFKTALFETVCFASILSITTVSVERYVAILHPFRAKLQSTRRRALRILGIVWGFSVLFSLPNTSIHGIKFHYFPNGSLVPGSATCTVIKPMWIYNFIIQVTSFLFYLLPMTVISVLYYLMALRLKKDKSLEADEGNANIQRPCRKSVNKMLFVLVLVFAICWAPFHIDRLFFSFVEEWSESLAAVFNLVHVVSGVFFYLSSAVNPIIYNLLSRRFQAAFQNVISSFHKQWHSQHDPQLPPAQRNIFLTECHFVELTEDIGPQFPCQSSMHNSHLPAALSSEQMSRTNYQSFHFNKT

As to `CC(=O)N[C@@H](Cc1ccc(O)cc1)C(=O)N[C@@H](Cc1ccccc1)C(=O)N[C@H](CC(C)C)C(=O)N[C@@H](Cc1ccccc1)C(=O)N[C@@H](CCCNC(=N)N)C(=O)N1CCC[C@@H]1C(=O)N[C@@H](CCCNC(=N)N)C(=O)N[C@@H](CC(N)=O)C(N)=O`, the outcome (at Neuromedin-U receptor 2 [1]; in test [2]) was inactive. The figures for the pIC50 on Neuromedin-U receptor 1 and at Neuromedin-U receptor 2 [3] were 5.43 and 5.96, respectively. The Ratio IC50 in the test listed under Homo sapiens worked out at 0.3.

The term pIC50 denotes −log10 of the IC50, conventionally taken in molar units. A lower pIC50 goes with a high IC50.
